The list is not random: actives were taken first. Their share in the collection is about 3.1%.
T cruzi repl = T. cruzi replication inhibition. 1.4% of 300,000 active. T. cruzi beta-gal in NIH3T3, luminescence, 90 h. inhibition, % (concentration not given with the values);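 active = mean inhibition across valid replicates above about 55%, limit read from the data; inconclusive = mean below that limit but half or more replicates reach it; inactive = mean below it, under half of replicates reach it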;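 note: signal also drops with host cell toxicity which is not excluded here; 0% = plate median of DMSO wells and 100% = zero luminescence signal; higher percent means less beta-gal luminescence so fewer parasites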
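Test system: β-gal T. cruzi (Tulahuen C4) inside NIH/3T3 cells / Quantity: 5,000 cells/well / Measured by: luminescence from GalScreen with 0.05% NP40, read after 60 min / Medium: DMEM plus 2% FBS / Measure: parasite load inhibition, % / Reagent: Tulahuen C4 trypomastigotes, 5000/well / Schedule: co-culture of at least 90 h after 3 h attachment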
CSC inhib = cancer stem cell inhibition | cancer stem cell-like cells viability, luminescence | inhibition, % at 7.5 µM | 1.1% of 300,000 active; in the data active = inhibition above about 75%; inconclusive = no clear call, values can overlap the other calls; tested in HMLE shEcad cells
Calb FLC = C. albicans growth modulation with fluconazole. C. albicans CaCi-2 + fluconazole, Alamar Blue growth, 48 h. growth inhibition, % (no concentration beside the values). 0.57% of 300,000 active. AID 1979;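 active = growth inhibition above about 58% in most replicates, limit read from the data, passing the limit was not always enough; inconclusive = exactly half the replicates above a set limit; inactive = most replicates below a set limit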;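 note: all wells also contain fluconazole at 8 µg/ml as a sub-toxic cotreatment; 0% = median of DMSO wells and 100% = median of geldanamycin control wells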
A1 inh = inhibitors of the anti-apoptotic protein A1, read as caspase activation | MEF A1-2A-BIM cells, Caspase-Glo 3/7 luminescence, 3 h; percent of clofoctol response, vehicle zero | caspase activation, % (no concentration beside the values) | 0.066% of 330,000 active | AID 2462;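 active = over half of replicate activation scores above 10%, or exactly half above 10 with the replicate mean above 10; inconclusive = replicate mean below 10 yet half the replicates above 10; inactive = over half of replicates below 10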
Beta cell apopt = blocks beta cell apoptosis; INS-1E cytokine-induced death, ATP luminescence, 48 h; percent of positive-control rescue, neutral wells zero; 0.8% of 300,000 active; protection from apoptosis, % (concentration not given with the values); AID 435005;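 active = Every replicate reaches about 75%, or at least half do and their mean reaches it too, limit read from the data; inconclusive = At least half of replicates reach the limit but their mean does not; inactive = Under half of replicates reach the limit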;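 note: 0% = cytokine-treated negative control wells and 100% = positive control rescue; higher means more ATP so stronger rescue from cytokine killing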
H9c2 TAG inh = inhibitors of triacylglycerol accumulation | H9c2 cells, Nile Red lipid (TAG) fluorescence; cells loaded with 200 µM oleic acid | inhibition, % at 12.5 µM | 0.66% of 230,000 active;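 active = pattern-corrected inhibition of lipid staining of at least 50% with the nuclear-stain viability signal not falling by more than 50%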;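 note: 0% = DMSO wells and 100% = triacsin C control wells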
* hit, by the source's call; ? = inconclusive; · = not tested or not shown.

SMILES | T cruzi repl | CSC inhib | Calb FLC | A1 inh | Beta cell apopt | H9c2 TAG inh
O=[N+]([O-])c1cc(-c2nc3nc4ccccc4nc3n2CCc2ccccc2)cc([N+](=O)[O-])c1 | 56* | 13 | -5 | 0 | -5 | ·
COc1ccc(NC(=O)c2cc(C3CCCCN3C(=O)OCCF)on2)c(C)c1 (stereo not given) | · | · | · | · | · | -10
COc1ccc(NC(=O)CN(C)C(=O)/C=C/c2cn(-c3ccccc3)nc2-c2ccc(C)cc2)cc1 | 72* | 11 | 0 | 0 | 7 | 17
CC1(C)CC(=O)C(C2C3=C(CC(C)(C)CC3=O)OC3=C2C(=O)CC(C)(C)C3)=C(O)C1 | -1 | 1 | 1 | 0 | -1 | 14
CCCOc1ccc2c3c(c(=O)oc2c1OCCC)CCCC3 | 14 | · | 0 | -1 | 100* | 16
CCn1c(C)cc(/C=C2/NC(=O)N(Cc3ccccc3F)C2=O)c1C | 9 | -2 | -13 | 1 | 0 | ·
COc1ccc(CN2CCC(N(CCc3ccccc3)Cc3ccccc3)CC2)c(OC)c1 | 60* | ? | 25 | 0 | 20 | 35
O=C1c2cccc(OCC(=O)N3CCCc4ccccc43)c2CCN1Cc1ccccc1 | 16 | 88* | 45 | 1 | 8 | 0
COc1ccc(-c2cc([C@H]3[C@@H]4C=CCC[C@@]4(C)C(=O)N3Cc3ccccc3)ccc2F)cc1OC | 31 | 91* | 0 | -1 | 3 | -8
O=C(Oc1cccc2cccnc12)c1cccc(N2C(=O)C3C4CCC(C4)C3C2=O)c1 (stereo not given) | 6 | 3 | 0 | 0 | 79* | ·
CCOC(=O)c1sc(NC(=O)C2CC(=O)N(c3ccccc3OC)C2)nc1C (stereo not given) | · | · | · | 1 | -6 | 13
CN1CCN(c2nc(Nc3cccc(C(F)(F)F)c3)nc(N3CCOCC3)n2)CC1 | 58* | 23 | 41 | 1 | 9 | 29
Cc1cc(Cl)n2c(nc3ccccc32)c1C#N | 71* | · | 94* | · | · | 11
Cc1cc(C(=O)COC(=O)c2ccc(F)cc2F)c(C)n1C1CC1 | · | -8 | · | -4 | -2 | -17
C#CCOCCOCCOCCNc1nc(N2CCN(C(=O)CCCCCCCCCCNC(=O)[C@@H](CCSC)n3cc(CCO)nn3)CC2)nc(N2CCN(C(=O)CCCCCCCCCCNC(=O)[C@H](CCCN=C(N)N)n3cc(C[C@@H](C)CC)nn3)CC2)n1 | · | 67 | · | 1 | 43 | -6
CCOC(=O)c1ccccc1NS(=O)(=O)c1cnn(CC)c1C | 4 | 4 | · | 1 | -1 | 3
Cc1ccccc1-c1cc(C(=O)Nc2sc(C)c(C)c2C(N)=O)c2ccccc2n1 | 19 | · | -9 | 0 | 93* | 8
FC(F)(F)c1cccc(-c2nc3nc(Cl)c(Cl)nc3[nH]2)c1 | -2 | 76* | 28 | -11 | 99* | ·
C[C@H](O)[C@@H]1C(=O)N2CCc3c([nH]c4ccccc34)[C@@H]2C[C@@H]1N(C)C(=O)NC1CCCCC1 | · | · | · | · | · | 18
Cc1ccc(CN2CC(C(=O)NCC(=O)Nc3c(C)cccc3C)CC2=O)cc1 (stereo not given) | -5 | -7 | 6 | 0 | -2 | -2
COc1ccccc1Nc1nc(NCc2ccco2)c2ccccc2n1 | 50 | 24 | 10 | 0 | 55 | 0
COCCNC(=O)c1c[nH]c2ccc(S(=O)(=O)N3CCc4ccccc43)cc2c1=O | 20 | 84* | -32 | 0 | -17 | 2
CC(C)c1cc(C(=O)N2CCCC(Nc3ccc(F)cc3)C2)n[nH]1 (stereo not given) | -11 | 6 | 5 | -1 | 4 | 4
Cc1cc(Br)ccc1OCCCCN1CCCCC1 | 64* | 39 | -17 | 1 | 8 | -16
CCCC(c1nnnn1Cc1ccco1)N1CCN(c2ccccc2)CC1 (stereo not given) | -7 | -9 | 5 | 0 | -4 | -1
SMILES | T cruzi repl | CSC inhib | Calb FLC | A1 inh | Beta cell apopt | H9c2 TAG inh
COc1ccc(OC)c(-c2cc(C3CCN(c4ncccc4[N+](=O)[O-])CC3)[nH]n2)c1 | 33 | · | 8 | 1 | -8 | -5
O=C(Nc1ncc(Cc2ccc(C(F)(F)F)cc2)s1)c1ccc(-c2cccc([N+](=O)[O-])c2)o1 | 36 | 43 | 1 | 0 | 7 | 13
Cc1cccc(S(=O)(=O)c2c(N)n(/N=C/c3ccccc3)c3nc4ccccc4nc23)c1 | 31 | 14 | -11 | 0 | 10 | ·
O=C(O)c1ccc(N/N=C/C=C/c2ccccc2[N+](=O)[O-])cc1 | -4 | 5 | -4 | -5 | -3 | 6
Cc1ccc(-n2c(SCC(=O)N(C)C3CCS(=O)(=O)C3)nc3ccccc3c2=O)c(C)c1 (stereo not given) | · | -1 | · | 0 | -3 | 9
CC1C(=O)C(C)C(c2ccc(Br)cc2)NC1c1ccc(Br)cc1 (stereo not given) | 68* | 49 | 13 | 2 | 8 | ·
CC(=O)NCc1ccc(S(=O)(=O)N2CCN(S(=O)(=O)c3ccc4ccccc4c3)CC2)cc1 | · | · | · | · | · | -8
